From ChEMBL document CHEMBL1135406, “Distribution of furamidine analogues in tumor cells: influence of the number of positive charges” (J Med Chem, 2002)

Test system: B16
Assay: Drug concentration required to inhibit B16 cell growth by 50% after 72 hours of incubation
Format: functional, cell-based
Conditions: Mus musculus, B16, 72 h
In short: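 B16 murine melanoma cells grown in DMEM-glutaMAX with 10% FBS, penicillin and streptomycin, 37 °C, 5% CO2; harvested by trypsinization and plated 20 h before dosing. 2 × 10⁴ exponentially growing cells per well exposed to a range of drug concentrations for 72 h at 37 °C; MTS added for a further 3 h; absorbance read at 492 nm; IC50 = 50% growth inhibition.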

| Structure (SMILES) | IC50 [µM] |
| --- | --- |
| COc1ccc(-c2ccc(-c3ccc(C(=N)N)cc3)o2)cc1 | 3.5 |
| CN(C)CCCC(=O)Nc1ccc(-c2ccc(-c3ccc(NC(=O)CCCN(C)C)cc3)o2)cc1 | 2.3 |
| N=C(N)c1ccc2[nH]c(-c3ccc(-c4ccc(N)cc4)o3)nc2c1 | > 100 |
| N=C(N)c1ccc(-c2ccc(-c3nc4ccccc4[nH]3)o2)cc1 | 51.4 |
| N=C(N)c1ccc(-c2ccc(-c3nc4cc(C(=N)N)ccc4[nH]3)o2)cc1 | 43.2 |
| CN(C)CCC/N=C(\N)c1ccc(-c2ccc(-c3ccc(/C(N)=N/CCCN(C)C)cc3)o2)cc1 | 2.5 |
| N=C(N)c1ccc(-c2ccc(-c3ccc(C(=N)N)cc3)o2)cc1 [FURAMIDINE] | 9.2 |
| c1cc(-c2ccc(-c3ccc(C4=NCCN4)cc3)o2)ccc1C1=NCCN1 | 1.1 |
| c1ccc2[nH]c(-c3ccc(-c4ccc(C5=NCCN5)cc4)o3)nc2c1 | 8.6 |
| COc1ccc(-c2ccc(-c3ccc(C4=NCCN4)cc3)o2)cc1 | 1.7 |
| CN(C)CCC/N=C(\N)c1ccc(-c2ccc(-c3nc4cc(/C(N)=N/CCCN(C)C)ccc4[nH]3)o2)cc1 | > 100 |
